In ChEMBL document CHEMBL1155456, “Thiadiazole carbamates: potent inhibitors of lysosomal acid lipase and potential Niemann-Pick type C disease therapeutics” (J Med Chem, 2010):
Calls of active or inactive are those of the source.

Assays:
[1] = Cytotoxicity against human GM05659 cells at 10 uM; format: cell-based
[2] = molecular target: T1, Lysosomal acid lipase/cholesteryl ester hydrolase (Homo sapiens) (UniProt P38571); test: Inhibition of human LAL at 10 uM after 30 mins by fluorescence assay
T1 sequence (whole entry): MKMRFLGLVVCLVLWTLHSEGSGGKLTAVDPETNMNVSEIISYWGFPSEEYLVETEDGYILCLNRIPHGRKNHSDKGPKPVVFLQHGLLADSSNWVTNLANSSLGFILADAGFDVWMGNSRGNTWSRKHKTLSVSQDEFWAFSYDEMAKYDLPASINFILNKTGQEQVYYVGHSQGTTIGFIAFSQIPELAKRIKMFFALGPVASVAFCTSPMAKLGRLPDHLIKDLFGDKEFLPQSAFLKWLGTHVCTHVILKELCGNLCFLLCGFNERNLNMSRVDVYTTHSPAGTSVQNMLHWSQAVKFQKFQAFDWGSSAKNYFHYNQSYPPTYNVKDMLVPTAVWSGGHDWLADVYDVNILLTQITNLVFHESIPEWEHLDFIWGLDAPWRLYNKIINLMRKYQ

[3] = Cytotoxicity against human GM03123 cells at 10 uM; format: cell-based
[4] = molecular target: T1, Lysosomal acid lipase/cholesteryl ester hydrolase (Homo sapiens); test: Inhibition of LAL in human GM05659 cell lysate assessed as reduction in lysosomal storage organelle cholesterol level at 0.1 to 10 uM after 4 days by bicinchoninic acid assay
How it was run: (§1)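 Human fibroblasts in MEM with 10% FBS, exposed to compound 3–4 days (withdrawal variant: 3 days treatment, then 1 day compound-free). Cells PBS-washed, rinsed in 150 mM sodium acetate pH 5.5, lysed in 1% Triton X-100 for 30 min at 37 °C. 1 mM (final) 4-methylumbelliferyl oleate added; fluorescence activity normalized to protein by bicinchoninic acid assay.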

[5] = molecular target: T2, Lysosomal acid lipase/cholesteryl ester hydrolase (Homo sapiens, UniProt P38571); test: Inhibition of human LAL after 30 mins by fluorescence assay
T2 sequence (P38571 whole entry): T1 sequence (whole entry)
How it was run: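 Purified recombinant human LAL (1 mU/ml final) with threefold serial compound dilutions in 200 mM sodium acetate pH 5.5, 0.02% Tween-20, 30 min at 37 °C. 125 μM (final) 4-methylumbelliferyl oleate in Triton X-100 added; fluorescence (ex 355/em 450) read after 1 h at 37 °C. IC50 from rectangular-hyperbola fit of normalized activity; mean ± SEM of 3 independent experiments.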

[6] = molecular target: T1, Lysosomal acid lipase/cholesteryl ester hydrolase (Homo sapiens); test: Inhibition of human LAL assessed as enzyme decarbamoylation rate constant at 10 uM after 30 mins by fluorescence assay
How it was run: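 Purified human LAL carbamoylated with 10 μM compound for 30 min, then diluted 250× to 40 nM with 125 μM 4-methylumbelliferyl oleate. Run at 37 °C, pH 5.5 acetate buffer with Tween and Triton X-100; fluorescence read every 10 min for 2 h. k3 from linear regression of ln(fraction inhibited) vs time; mean ± SEM of 4 experiments.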

[7] = molecular target: T1, Lysosomal acid lipase/cholesteryl ester hydrolase (Homo sapiens); test: Inhibition of human LAL at 833 nM by fluorescence assay; details: TDE = time-dependent effect
How it was run: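 Purified human LAL pre-incubated with compound at 833 nM for varying times at 37 °C (500 nM final in assay). Reaction started with 125 μM (final) 4-methylumbelliferyl oleate, followed 30 min at 37 °C. Normalized to DMSO control; mean ± SEM of 2 experiments, 12 wells per condition.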

[8] = molecular target: T1, Lysosomal acid lipase/cholesteryl ester hydrolase (Homo sapiens); test: Inhibition of LAL in human GM05659 cell lysate assessed as reduction in lysosomal storage organelle cholesterol level at 0.1 to 10 uM treated for 3 days measured after 1 day of compound withdrawal by bicinchoninic acid assay; how it was run: as §1
[9] = molecular target: T1, Lysosomal acid lipase/cholesteryl ester hydrolase (Homo sapiens); test: Inhibition of LAL in intact human GM03123 cells assessed as reduction in lysosomal storage organelle cholesterol level at 10 uM after 3 days by filipin LSO assay; format: cell-based
How it was run: (§2)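 Fibroblasts in MEM with 10% FBS treated 3 days, stained with filipin or LipidTOX green, imaged by automated fluorescence microscopy. After background correction, integrated thresholded fluorescence within lysosomal storage organelles was normalized to total cell area defined by low-threshold filipin signal.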

[10] = molecular target: T1, Lysosomal acid lipase/cholesteryl ester hydrolase (Homo sapiens); test: Inhibition of LAL in intact human GM05659 cells assessed as increase in neutral lipid accumulation in lysosomal storage organelle at 10 uM after 3 days by lipidTox green staining-based fluorescence microscopy; format: cell-based; how it was run: as §2
[11] = molecular target: T1, Lysosomal acid lipase/cholesteryl ester hydrolase (Homo sapiens); test: Competitive inhibition of human LAL preincubated for 30 mins by Lineweaver-Burke plot analysis
How it was run: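 Purified recombinant human LAL pre-incubated with inhibitor 30 min at 37 °C; reaction started with 4-methylumbelliferyl oleate at various concentrations, monitored 45 min. Concentrations are final. Lineweaver-Burk plots fitted by linear regression; two independent experiments, 6–8 wells per treated condition.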

Row | Compound | Activity [1] | inhibition [2] | Activity [3] | other results
1 | O=C(Cc1nsnc1N1CCCCC1)N1CCOCC1 | Non-toxic | inactive | Non-toxic | 
2 | O=C(Oc1nsnc1N1CCOCC1)N1CCCCC1 | Non-toxic |  | Non-toxic | inhibition [4]: Active; IC50 [5]: 424 nM; Activity [6]: 0.0016 min⁻¹; inhibition [7]: tde
3 | CC(C)(C)C(=O)Cc1nsnc1N1CCOCC1 | Non-toxic | inactive | Non-toxic | 
4 | Oc1nsnc1N1CCCC1 | Non-toxic | inactive | Non-toxic | 
5 | O=C(Cc1nsnc1N1CCOCC1)c1ccccc1 | Non-toxic | inactive | Non-toxic | 
6 | O=C(Oc1nsnc1N1CCCCC1)N1CCCCC1 | Non-toxic |  | Non-toxic | inhibition [8]: Active; inhibition [4]: Active; inhibition [9]: Active; IC50 [5]: 152 nM; Activity [6]: 0.001 min⁻¹; inhibition [7]: tde; inhibition [10]: Active
7 | CN1CCC(OC(=O)Nc2ccc(F)cc2)CC1 |  | inactive |  | 
8 | NCCCCCCNC(=O)OCc1ccccc1 |  | inactive |  | 
9 | CC(C)(C)OC(=O)Cc1nsnc1N1CCOCC1 | Non-toxic | inactive | Non-toxic | 
10 | COC(N)=O |  | inactive |  | 
11 | Oc1nsnc1N1CCCCCC1 | Non-toxic | inactive | Non-toxic | 
12 | O=C(Oc1nsnc1N1CCOCC1)N1CCOCC1 | Non-toxic |  | Non-toxic | inhibition [4]: Active; inhibition [9]: inactive; IC50 [5]: 492 nM; Activity [6]: 0.0043 min⁻¹; inhibition [7]: tde; inhibition [10]: inactive
13 | CC(C)(C)OC(=O)Cc1nsnc1N1CCCCC1 | Non-toxic |  | Non-toxic | 
14 | CNC(=O)Oc1ccc2c(c1)[C@]1(C)CCN(C)[C@@H]1N2C |  | inactive |  | 
15 | O=C(Oc1nsnc1N1CCCC1)N1CCOCC1 | Non-toxic |  | Non-toxic | inhibition [4]: Active; IC50 [5]: 473 nM; Activity [6]: 0.0037 min⁻¹; inhibition [7]: tde
16 | COC(=O)C(CCc1ccccc1)c1nsnc1N1CCOCC1 (racemic) | Non-toxic | inactive | Non-toxic | 
17 | COC(=O)C(C)c1nsnc1N1CCOCC1 (racemic) | Non-toxic | Active | Non-toxic | 
18 | Oc1nsnc1N1CCCCC1 | Non-toxic | inactive | Non-toxic | 
19 | O=C(Oc1nsnc1N1CCCC1)N1CCCCC1 | Non-toxic |  | Non-toxic | inhibition [8]: Active; inhibition [4]: Active; IC50 [5]: 496 nM; Activity [6]: 0.0007 min⁻¹
20 | Oc1nsnc1N1CCOCC1 | Non-toxic | inactive | Non-toxic | 
21 | O=C(Oc1nsnc1N1CCCCCC1)N1CCCCC1 | Non-toxic |  | Non-toxic | inhibition [8]: Active; inhibition [4]: Active; IC50 [5]: 300 nM; Activity [6]: 0.0013 min⁻¹; inhibition [7]: tde
22 | COc1ccccc1OCC(CO)OC(N)=O (stereo not given) |  | inactive |  | 
23 | CN(C)C(=O)Oc1cccc([N+](C)(C)C)c1 |  | inactive |  | 
24 | O=C(Cc1nsnc1N1CCOCC1)N1CCOCC1 | Non-toxic | inactive | Non-toxic | 
25 | O=C(Oc1nsnc1N1CCCCCC1)N1CCOCC1 | Non-toxic |  | Non-toxic | inhibition [4]: Active; IC50 [5]: 189 nM; Activity [6]: 0.0042 min⁻¹; inhibition [7]: tde
26 | COC(=O)C(C)(C)c1nsnc1N1CCOCC1 | Non-toxic | inactive | Non-toxic | 
27 | CC(C(=O)c1ccccc1)c1nsnc1N1CCOCC1 (racemic) | Non-toxic | inactive | Non-toxic | 
28 | CCOC(=O)Cc1nsnc1N1CCOCC1 | Non-toxic | inactive | Non-toxic | 
29 | O=C(Oc1nsnc1N1CCCCC1)N1CCOCC1 | Non-toxic |  | Non-toxic | inhibition [4]: Active; IC50 [5]: 68 nM; inhibition [11]: Active; Activity [6]: 0.003 min⁻¹; inhibition [7]: tde
